{"source": "ChEMBL document CHEMBL4699431", "about": "“Design and synthesis of substituted (1-(benzyl)-1H-1,2,3-triazol-4-yl)(piperazin-1-yl)methanone conjugates: study on their apoptosis inducing ability and tubulin polymerization inhibition” (RSC Med Chem, 2020)", "key": {"BT-474 [1]": {"tested_on": "BT-474", "assay": "Induction of morphological changes in human BT-474 cells assessed as loss of cell-cell adhesion incubated for 48 hrs by phase-contrast microscope method", "format": "functional, cell-based", "settings": "dose microM 0.5-2.5, time 48.0 hrs", "procedure,_shortened": "(§1)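 Plated at 5×10^4 cells/well, dosed after 24 h at 0.5, 1 and 2.5 μM. After 48 h, morphology was examined and photographed under phase-contrast microscopy.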"}, "BT-474 [2]": {"tested_on": "BT-474", "assay": "Induction of mitochondrial membrane potential loss in human BT-474 cells assessed as depolarized cell population (P2) at 2.5 uM incubated for 48 hrs by JC1 staining based flow cytometry (reference value: 0.48 %)", "format": "functional", "procedure,_shortened": "(§2)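 Cells (1x10⁶/mL) adhered overnight, then exposed to 0.5, 1 and 2.5 μM for 48 h. Collected, PBS-washed, incubated with JC-1 dye (1 μM) for 30 min at 37 °C, washed twice, trypsinized, centrifuged and read by flow cytometry.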"}, "BT-474 [3]": {"tested_on": "BT-474", "assay": "Inhibition of clonogenicity in human BT-474 cells assessed as reduction in colony formation measured after 7 days by crystal violet staining", "format": "functional, cell-based", "settings": "dose microM 0.5-2.5, time 7.0 day", "procedure,_shortened": "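100 cells/well in 6-well plates; after overnight attachment, treated 12 h, then grown in fresh medium at 37 °C, 5% CO₂ with medium changed every 2 days. Colonies fixed and stained with 1% crystal violet in methanol for 3 h, counted by imaging, expressed as percent of untreated control.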"}, "HeLa": {"tested_on": "HeLa", "assay": "Cytotoxicity against human HeLa cells assessed as reduction in cell viability incubated for 48 hrs by MTT assay", "format": "functional, cell-based", "procedure,_shortened": "(§3)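 Cells plated at 3000-4500 per well and treated after 24 h. DMSO stocks (20 mM) were diluted in medium to final DMSO <0.1%, twofold series […], 48 h. MTT (0.5 mg/mL) was added for 4 h, formazan dissolved in DMSO, absorbance read at 570 nm.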"}, "BT-474 [4]": {"tested_on": "BT-474", "assay": "Induction of mitochondrial membrane potential loss in human BT-474 cells assessed as depolarized cell population (P1) at 0.5 uM incubated for 48 hrs by JC1 staining based flow cytometry (reference value: 98.09 %)", "format": "functional", "procedure,_shortened": "as §2"}, "BT-474 [5]": {"tested_on": "BT-474", "assay": "Induction of apoptosis in human BT-474 cells after 48 hrs by Annexin-V alexa fluor 488/PI staining based flow cytometry analysis", "settings": "dose microM 0.5-2.5, time 48.0 hrs"}, "BT-474 [6]": {"tested_on": "BT-474", "assay": "Induction of morphological changes in human BT-474 cells assessed as cell shrinkage incubated for 48 hrs by phase-contrast microscope method", "format": "functional, cell-based", "settings": "dose microM 0.5-2.5, time 48.0 hrs", "procedure,_shortened": "as §1"}, "BT-474 [7]": {"tested_on": "BT-474", "assay": "Cell cycle arrest in human BT-474 cells assessed as decrease in G0/G1 accumulation in phase at 0.5 uM by propidium iodide staining based flow cytometry(reference value: 60.53%)", "format": "functional", "design": "scale not given: the % may be the effect or the level left", "procedure,_shortened": "(§4)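 Seeded at 1 x 10⁵ cells/well, after 24 h serum-starved 6 h to synchronize, then returned to FBS-containing medium and treated at 0.5, 1 and 2.5 μM. Harvested cells were PBS-washed, fixed in ice-cold 70% ethanol, stained with propidium iodide (50 μg/mL) plus RNase A for 20 min at 37 °C in the dark. About 10,000 events analysed by flow cytometry.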"}, "NCI-H460": {"tested_on": "NCI-H460", "assay": "Cytotoxicity against human NCI-H460 cells assessed as reduction in cell viability incubated for 48 hrs by MTT assay", "format": "functional, cell-based", "settings": "NCI-H460, 48 h", "procedure,_shortened": "as §3"}, "BT-474 [8]": {"tested_on": "BT-474", "assay": "Induction of mitochondrial membrane potential loss in human BT-474 cells assessed as depolarized cell population (P1) at 2.5 uM incubated for 48 hrs by JC1 staining based flow cytometry (reference value: 98.09 %)", "format": "functional", "procedure,_shortened": "as §2"}, "BT-474 [9]": {"tested_on": "BT-474", "assay": "Cytotoxicity against human BT-474 cells assessed as reduction in cell viability incubated for 48 hrs by MTT assay", "format": "functional, cell-based", "settings": "BT-474, 48 h", "procedure,_shortened": "as §3"}, "BT-474 [10]": {"tested_on": "BT-474", "assay": "Induction of apoptosis in human BT-474 cells assessed as chromatin condensation incubated for 48 hrs by acridine orange/ethidium bromide double staining-based fluorescence microscopic analysis", "format": "functional, cell-based", "settings": "dose microM 0.5-2.5, time 48.0 hrs", "procedure,_shortened": "(§5)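 Plated at 5×10^4 cells/well, treated after 24 h and held 48 h at 37 °C, 5% CO₂. Acridine orange and ethidium bromide (10 µg/mL each) added in equal volumes, then cells viewed by fluorescence microscopy at 200x.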"}, "BT-474 [11]": {"tested_on": "BT-474", "assay": "Cell cycle arrest in human BT-474 cells assessed as decrease in G0/G1 accumulation in phase at 1 uM by propidium iodide staining based flow cytometry(reference value: 60.53%)", "format": "functional", "design": "scale not given: the % may be the effect or the level left", "procedure,_shortened": "as §4"}, "BT-474 [12]": {"tested_on": "BT-474", "assay": "Induction of morphological changes in human BT-474 cells assessed reduction in number of viable cells incubated for 48 hrs by phase-contrast microscope method", "format": "functional, cell-based", "settings": "dose microM 0.5-2.5, time 48.0 hrs", "procedure,_shortened": "as §1"}, "BT-474 [13]": {"tested_on": "BT-474", "assay": "Induction of mitochondrial membrane potential loss in human BT-474 cells assessed as depolarized cell population (P2) at 1 uM incubated for 48 hrs by JC1 staining based flow cytometry (reference value: 0.48 %)", "format": "functional", "procedure,_shortened": "as §2"}, "BT-474 [14]": {"tested_on": "BT-474", "assay": "Cell cycle arrest in human BT-474 cells assessed as increase in accumulation in G2/M phase at 1 uM by propidium iodide staining based flow cytometry(reference value: 19.35%)", "format": "functional", "procedure,_shortened": "as §4"}, "BT-474 [15]": {"tested_on": "BT-474", "assay": "Cell cycle arrest in human BT-474 cells assessed as increase in accumulation in G2/M phase at 2.5 uM by propidium iodide staining based flow cytometry(reference value: 19.35%)", "format": "functional", "procedure,_shortened": "as §4"}, "Tubulin (Homo sapiens)": {"target": "Tubulin (Homo sapiens) (UniProt P68371+Q9H4B7+P0DPH7+P68366+Q13509+Q71U36+P04350+Q3ZCM7+P07437+P68363+Q9BQE3+Q6PEY2+Q13885+Q9BVA1+Q9BUF5)", "assay": "Inhibition of tubulin (unknown origin) polymerization by cell free in vitro assay", "format": "protein-complex assay"}, "BT-474 [16]": {"tested_on": "BT-474", "assay": "Induction of mitochondrial membrane potential loss in human BT-474 cells assessed as depolarized cell population (P1) at 1 uM incubated for 48 hrs by JC1 staining based flow cytometry (reference value: 98.09 %)", "format": "functional", "procedure,_shortened": "as §2"}, "BT-474 [17]": {"tested_on": "BT-474", "assay": "Cell cycle arrest in human BT-474 cells assessed as increase in accumulation in G1 phase at 0.5 uM by propidium iodide staining based flow cytometry(reference value: 4.06%)", "format": "functional", "procedure,_shortened": "as §4"}, "BT-474 [18]": {"tested_on": "BT-474", "assay": "Induction of apoptosis in human BT-474 cells assessed as membrane bleeding incubated for 48 hrs by acridine orange/ethidium bromide double staining-based fluorescence microscopic analysis", "format": "functional, cell-based", "settings": "dose microM 0.5-2.5, time 48.0 hrs", "procedure,_shortened": "as §5"}, "BT-474 [19]": {"tested_on": "BT-474", "assay": "Induction of apoptosis in human BT-474 cells assessed as chromatin condensation at 0.5 to 2.5 uM incubated for 24 hrs by DAPI staining based DAPI staining based confocal microscopic analysis", "format": "functional, cell-based", "settings": "dose microM 0.5-2.5, time 24.0 hrs"}, "BT-474 [20]": {"tested_on": "BT-474", "assay": "Cell cycle arrest in human BT-474 cells assessed as increase in accumulation in G1 phase at 1 uM by propidium iodide staining based flow cytometry(reference value: 4.06%)", "format": "functional", "procedure,_shortened": "as §4"}, "BT-474 [21]": {"tested_on": "BT-474", "assay": "Cell cycle arrest in human BT-474 cells assessed as increase in accumulation in S phase at 2.5 uM by propidium iodide staining based flow cytometry(reference value: 2.22%)", "format": "functional", "procedure,_shortened": "as §4"}, "BT-474 [22]": {"tested_on": "BT-474", "assay": "Cell cycle arrest in human BT-474 cells assessed as increase in accumulation in S phase at 1 uM by propidium iodide staining based flow cytometry(reference value: 2.22%)", "format": "functional", "procedure,_shortened": "as §4"}, "HaCaT": {"tested_on": "HaCaT", "assay": "Cytotoxicity against human HaCaT cells assessed as reduction in cell viability incubated for 48 hrs by MTT assay", "format": "functional, cell-based", "procedure,_shortened": "as §3"}, "BT-474 [23]": {"tested_on": "BT-474", "assay": "Cell cycle arrest in human BT-474 cells assessed as increase in accumulation in G2/M phase at 0.5 uM by propidium iodide staining based flow cytometry(reference value: 19.35%)", "format": "functional", "procedure,_shortened": "as §4"}, "BT-474 [24]": {"tested_on": "BT-474", "assay": "Induction of apoptosis in human BT-474 cells assessed as non-uniform distribution of chromatin incubated for 48 hrs by acridine orange/ethidium bromide double staining-based fluorescence microscopic analysis", "format": "functional, cell-based", "settings": "dose microM 0.5-2.5, time 48.0 hrs", "procedure,_shortened": "as §5"}}, "note": "Activity calls are given as the source filed them. The rule behind the calls is not given here."}
{"smiles": "O=C(c1cn(Cc2cccc(Oc3ccccc3)c2)nn1)N1CCN(S(=O)(=O)c2ccc(Br)cc2)CC1", "values": [{"measurement": "Activity", "setting": "BT-474 [1]", "result": "Active"}, {"measurement": "Activity", "setting": "BT-474 [2]", "result": 89.84, "unit": "%"}, {"measurement": "inhibition", "setting": "BT-474 [3]", "result": "Dose-dependent effect"}, {"measurement": "IC50", "setting": "HeLa", "result": 1020, "unit": "nM"}, {"measurement": "Activity", "setting": "BT-474 [4]", "result": 50.26, "unit": "%"}, {"measurement": "Activity", "setting": "BT-474 [5]", "result": "Dose-dependent effect"}, {"measurement": "Activity", "setting": "BT-474 [6]", "result": "Active"}, {"measurement": "Activity", "setting": "BT-474 [7]", "result": 10.83, "unit": "%"}, {"measurement": "IC50", "setting": "NCI-H460", "result": 4880, "unit": "nM"}, {"measurement": "Activity", "setting": "BT-474 [8]", "result": 10.81, "unit": "%"}, {"measurement": "IC50", "setting": "BT-474 [9]", "result": 990, "unit": "nM"}, {"measurement": "Activity", "setting": "BT-474 [10]", "result": "Dose-dependent effect"}, {"measurement": "Activity", "setting": "BT-474 [11]", "result": 9.64, "unit": "%"}, {"measurement": "Activity", "setting": "BT-474 [12]", "result": "Active"}, {"measurement": "Activity", "setting": "BT-474 [13]", "result": 61.44, "unit": "%"}, {"measurement": "Activity", "setting": "BT-474 [14]", "result": 62.72, "unit": "%"}, {"measurement": "Activity", "setting": "BT-474 [15]", "result": 63.41, "unit": "%"}, {"measurement": "inhibition", "setting": "Tubulin (Homo sapiens)", "result": "Active"}, {"measurement": "Activity", "setting": "BT-474 [16]", "result": 41.46, "unit": "%"}, {"measurement": "Activity", "setting": "BT-474 [17]", "result": 11, "unit": "%"}, {"measurement": "Activity", "setting": "BT-474 [18]", "result": "Dose-dependent effect"}, {"measurement": "Activity", "setting": "BT-474 [19]", "result": "Active"}, {"measurement": "Activity", "setting": "BT-474 [20]", "result": 9.41, "unit": "%"}, {"measurement": "Activity", "setting": "BT-474 [21]", "result": 5.57, "unit": "%"}, {"measurement": "Activity", "setting": "BT-474 [22]", "result": 5.85, "unit": "%"}, {"measurement": "IC50", "setting": "HaCaT", "result": 3680, "unit": "nM"}, {"measurement": "Activity", "setting": "BT-474 [23]", "result": 58.93, "unit": "%"}, {"measurement": "Activity", "setting": "BT-474 [24]", "result": "Dose-dependent effect"}]}
